# Assay outcomes: PubChem BioAssay, several laboratories
# AI-2 QS mod: Vibrio harveyi AI-2 quorum sensing modulators, primary screen, JMH597 strain, luminescence/OD600 ratio | Vibrio harveyi JMH597 AI-2 luminescence/OD600 ratio, 9 h; active compounds read low; strain lacks LuxN and CqsS sensors; 0 = neutral-control median | activity change, % at 7.5 µM | 300,000 tested, 0.4% active; in the data active = activity change below about -75%, passing the limit was not always enough;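 also: luminescence divided by OD600 gain over 9 h not by final OD600 alone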
# SUMO Mot1 rescue: yeast Mot1-301 growth rescue at high temperature, primary screen, SUMOylation pathway inhibitor project, S. cerevisiae, ATP luminescence, 38.5C | S. cerevisiae Mot1-301 growth rescue; percent above DMSO median, 100 means doubled | growth rescue, % at 18.8 µM | AID 2716, 2010 | 320,000 tested, 1% active;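 active = every valid replicate shows activation above 250% relative to neutral control wells; inactive = the rest, any valid replicate at or below 250%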;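 also: OY570 slx delta 5 strain wells were the positive control but not used for scaling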
# KCC2 mod: KCC2 cotransporter modulators, thallium flux, primary screen, cell-based, HEK293 KCC2, FluoZin-2 fluorescence, MLSMR; 190,000 tested, 2.2% active; AID 1456, 2008; KCC2 cells, thallium flux FluoZin-2 fluorescence; B-score of Tl+ flux slope (higher = more flux/activation; lower = inhibition) at 10 µM;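 active = thallium flux slope and its plate-corrected score both differing from the plate sample mean at a set confidence after two filtering rounds, in either direction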;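 also: slope of fluorescence scaled to starting intensity during 10 to 20 s after thallium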
# Target sequence (Q9H2X9 whole entry, looked up): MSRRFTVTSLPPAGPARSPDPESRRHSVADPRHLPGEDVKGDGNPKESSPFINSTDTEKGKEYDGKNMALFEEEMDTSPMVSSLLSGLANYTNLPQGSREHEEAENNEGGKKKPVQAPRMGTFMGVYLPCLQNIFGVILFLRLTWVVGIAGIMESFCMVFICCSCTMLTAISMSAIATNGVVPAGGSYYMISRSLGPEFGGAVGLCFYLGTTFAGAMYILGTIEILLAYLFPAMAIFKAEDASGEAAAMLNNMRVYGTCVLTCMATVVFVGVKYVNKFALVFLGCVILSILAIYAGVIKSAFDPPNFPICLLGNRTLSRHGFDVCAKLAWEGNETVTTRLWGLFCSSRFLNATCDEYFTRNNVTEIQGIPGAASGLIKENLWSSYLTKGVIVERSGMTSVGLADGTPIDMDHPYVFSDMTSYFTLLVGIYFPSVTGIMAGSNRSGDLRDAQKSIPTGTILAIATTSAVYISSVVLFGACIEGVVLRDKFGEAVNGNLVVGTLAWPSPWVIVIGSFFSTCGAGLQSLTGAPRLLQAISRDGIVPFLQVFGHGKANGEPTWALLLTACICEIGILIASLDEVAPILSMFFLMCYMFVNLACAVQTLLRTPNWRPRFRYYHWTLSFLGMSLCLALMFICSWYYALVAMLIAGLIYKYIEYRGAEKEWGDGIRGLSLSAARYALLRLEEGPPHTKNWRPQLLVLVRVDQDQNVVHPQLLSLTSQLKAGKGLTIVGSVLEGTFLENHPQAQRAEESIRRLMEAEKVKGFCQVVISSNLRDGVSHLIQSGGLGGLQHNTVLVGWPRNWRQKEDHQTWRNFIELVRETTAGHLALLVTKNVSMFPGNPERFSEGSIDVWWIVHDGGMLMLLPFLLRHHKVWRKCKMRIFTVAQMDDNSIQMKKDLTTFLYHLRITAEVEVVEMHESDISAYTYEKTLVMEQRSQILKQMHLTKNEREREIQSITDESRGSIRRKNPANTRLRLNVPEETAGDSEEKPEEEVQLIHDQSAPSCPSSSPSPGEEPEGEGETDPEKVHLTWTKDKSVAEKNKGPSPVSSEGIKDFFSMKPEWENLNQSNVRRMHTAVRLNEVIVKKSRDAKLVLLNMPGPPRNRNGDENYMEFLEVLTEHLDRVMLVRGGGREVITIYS
# hERG rescue: hERG rescue from dofetilide block, primary screen, cell-based, CHO-hERG, FluxOR thallium flux, dofetilide IC70; activation (rescue from dofetilide block), less the hit threshold, % at 10 µM; AID 1511, 2009; dofetilide IC70 present; Voltage-gated inwardly rectifying potassium channel KCNH2 (Homo sapiens), Q12809; 310,000 tested, 0.51% active;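 active = activation above the mean of controls blocked by dofetilide plus 5 SD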;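 also: thallium influx through hERG after potassium depolarization seen as dye fluorescence rise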
# KCNQ1 block: inhibitors of human KCNQ1 channel, primary screen, cell-based, thallium flux, high-throughput; Potassium voltage-gated channel subfamily KQT member 1 (Homo sapiens), P51787; CHO-K1 KCNQ1, FluxOR thallium flux fluorescence; active compounds read high; B-score at 10 µM; 310,000 tested, 1.3% active; AID 2642, 2010;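 active = compounds whose thallium flux B-score, printed positive for inhibition, exceeds three library SD while starting fluorescence stays within three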;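 also: channel opened by potassium depolarization with thallium stimulus after 20 min compound exposure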
# KCNQ1 act: potentiators or activators of KCNQ1 channel, primary screen, cell-based, thallium flux, high-throughput. B-score at 10 µM. CHO-K1 KCNQ1, thallium flux FluxOR fluorescence; active compounds read high. Potassium voltage-gated channel subfamily KQT member 1 (Homo sapiens), P51787. 310,000 tested, 0.35% active;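 active = fluorescence ratio B-score, a plate-corrected score, at least three library SD, with initial intensity B-score within 5 SD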
#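 Material: CHO-K1 cells stably expressing KCNQ1. Medium: assay buffer for compound exposure, DMSO matched across wells. Reagent: K+/Tl+ depolarizing stimulus. Compound dosing: single-concentration screen. Times: 37 °C overnight plating, 90-min dark dye load, 20-min compound pretreatment. Technique: FluxOR Tl+ flux fluorescence.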
# Starred values were filed as active, the others as inactive; i = inactive; . = not tested or not shown; + = active, no number; ! = repeats disagree. Only some compounds are listed: those with a hit (about 4.2% of all), similar ones and a draw of the others.
SMILES,AI-2 QS mod,SUMO Mot1 rescue,KCC2 mod,hERG rescue,KCNQ1 block,KCNQ1 act
CN1CCN(C(=S)NC(=O)c2ccccc2Cl)CC1,-6,2,.,-6,i,i
c1cncc(CNCc2ccco2)c1,19,5,.,-5,i,i
O=C1CC(Cc2ccc(Cl)cc2)C(=O)N1c1ccncc1 (configuration not stated),34,-8,0.72,-5,i,i
CN(CCC1CCCCO1)C(=O)CCc1nnc(C2CCCCC2)o1 (configuration not stated),23,.,0.15,-13,i,i
O=C(NC(=S)N1CCN(c2ccc([N+](=O)[O-])cc2)CC1)c1ccc(F)cc1,22,-4,25*,-1,i,i
Cc1ccc(-c2csc(NC(=O)c3ccc([N+](=O)[O-])o3)n2)cc1,-158*,52,.,-6,i,i
O=C(Cc1noc2ccccc12)NNC(=S)Nc1ccccc1,-3,-5,0.083,5.7*,i,i
Cc1ccc(Nc2c(-c3ccc(C)o3)nc3ncccn23)cc1,10,7,-0.49,-9,i,i
O=C(NC(=S)N1CCCCC1)c1cccnc1,13,344*,1.2,-11,i,i
CCOC(=O)COc1cc(-n2c(=S)[nH]c3cc(OC)c(OC)cc3c2=O)c(Cl)cc1Cl,31,3,-0.2,-6,i,16*
O=C(N/N=C/c1c(O)n(Cc2ccccc2)c(=O)c2ccccc12)c1cccnc1,19,-10,-3.2*,-8,i,i
CCOc1ccc(N(CC(=O)N2CCN(c3ccc(F)cc3)CC2)S(=O)(=O)c2c(C)noc2C)cc1,12,-25,.,-12,i,i
S=c1[nH]nc(-c2cc(-c3ccccc3)n[nH]2)n1/N=C/C(Br)=C/c1ccccc1,22,539*,-0.29,-10,i,i
N#CC(C(=O)NC1CC1)c1nc2ccccc2nc1N1CCN(C/C=C/c2ccccc2)CC1 (configuration not stated),15,-9,1.4,-17,6*,i
CC(C)COc1ccc(-c2nn(-c3ccccc3)cc2C(=O)Nc2nccs2)cc1,9,10,0.69,14*,i,9*
O=c1[nH]c(=S)[nH]c2sc3c(c12)CCCCCC3,-9,-5,.,-3,i,10*
CN(CC(=O)Nc1cccc(C(F)(F)F)c1)C1=NS(=O)(=O)c2ccccc21,.,0,.,.,.,.
CCCc1c(C(=O)Nc2ccc(F)cc2F)cnn1-c1ccccc1,4,8,-1.1,-9,i,i
Cc1cccc(/C=C/C(=O)c2cc(Br)ccc(=O)c2O)c1,2,7,11*,-2,i,25*
O=C(NC(C(=O)N/N=C/c1ccccn1)c1n[nH]c(=O)c2ccccc12)c1ccccc1 (configuration not stated),-3,16,0.076,-9,i,i
N#Cc1cccc2cnccc12,32,329*,0.36,-7,i,i
Cc1cccc(CN2C(=O)/C(=C\c3ccc(C(=O)NCCN4CCOCC4)cc3)Sc3ccccc32)c1,5,-11,.,-25,8*,i
Cc1cccc(C)c1N=C1SC(CC(=O)Nc2c(C)cccc2C)C(=O)N1CCc1ccccn1 (configuration not stated),2,468*,0.052,-16,i,i
O=Cc1c(-c2ccc(Cl)cc2)oc2ccc(O)cc12,29,31,.,-5,i,i
CCCC1(C(=O)OCC)NC(c2ccc(O)cc2)C2C(=O)N(c3ccc4c(c3)OCCO4)C(=O)C21 (configuration not stated),-13,1,1.6,-1,i,i
SMILES,AI-2 QS mod,SUMO Mot1 rescue,KCC2 mod,hERG rescue,KCNQ1 block,KCNQ1 act
COC(=O)c1ccc(NC(=S)NC(=O)c2cc(-c3ccccc3)nc3ccccc23)cc1,2,2,6*,6.2*,i,29*
COC(=O)C1=C2SCC(=O)N2C(N)=C(C#N)C1,5,4,0.31,-8,i,i
O=C(NCC(c1ccco1)N1CCc2ccccc2C1)c1ccc(Cl)c([N+](=O)[O-])c1 (configuration not stated),15,3,.,-13,6*,i
C=C(C)CNC(=S)Nc1nc2c(cc1C(=O)OCC)CCCC2,36,.,43*,1,i,i
Cc1ccccc1OC(=O)n1c(=S)oc2cc(Cl)ccc21,-44,3,2.6*,-1,i,10*
O=S(=O)(c1ccccc1)N1CN(c2ccc(F)cc2F)c2nc3ccccc3nc21,.,-1,.,.,.,.
Cc1cccc(Sc2c(C=O)c3ccccc3n2C)c1,7,-15,.,-6,i,i
Cc1cc(Sc2ncnc(N)c2[N+](=O)[O-])ncn1,-33,213,-1.3,-24,6*,i
CCOC(=O)c1cnc2c(-c3ccccc3OC)c(C)nn2c1C,1,0,-0.6,3,i,i
COCCN1C(=O)Cc2c1nc(N)c1c(N)nc(N3CCN(c4ccc(F)cc4)CC3)c(C#N)c21,25,73,-1.4,-15,i,i
NNC(=O)CNc1ccccc1Cl,12,-9,0.46,5.6*,i,i
Oc1ccc(CNc2ccccc2F)c2cccnc12,12,11,-0.024,-11,7*,i
O=C(O)CCCn1c(O)c(C=C2N=c3ccccc3=N2)sc1=S,18,-14,-1.9,-12,i,i
O=C(CSc1n[nH]c(-c2ccc(S(=O)(=O)N3CCCCC3)cc2)n1)Nc1nccs1,19,7,.,6.5*,i,i
CCC(=O)Oc1ccc(C(=O)Nc2cccc(C(=O)NCC(C)C)c2)cc1,0,+,-0.064,-9,i,i
